One may read the inhibition as the change of the read-out against control, counted positive when it falls.

Assay [1] has as its target Death-associated protein kinase 3 (Homo sapiens) (UniProt O43293). Put plainly: Inhibition of human recombinant DAPK3 at 15 nM related to control ULK1.
Assay [2] concerns the target Serine/threonine-protein kinase SIK3 (Homo sapiens) (UniProt Q9Y2K2). Put plainly: Inhibition of human recombinant QSK at 15 nM in presence of ATP by radiometric assay relative to control.
The target in assay [3] is T1, Serine/threonine-protein kinase Sgk3 (Homo sapiens) (UniProt Q96BR1).
T1 sequence (whole entry): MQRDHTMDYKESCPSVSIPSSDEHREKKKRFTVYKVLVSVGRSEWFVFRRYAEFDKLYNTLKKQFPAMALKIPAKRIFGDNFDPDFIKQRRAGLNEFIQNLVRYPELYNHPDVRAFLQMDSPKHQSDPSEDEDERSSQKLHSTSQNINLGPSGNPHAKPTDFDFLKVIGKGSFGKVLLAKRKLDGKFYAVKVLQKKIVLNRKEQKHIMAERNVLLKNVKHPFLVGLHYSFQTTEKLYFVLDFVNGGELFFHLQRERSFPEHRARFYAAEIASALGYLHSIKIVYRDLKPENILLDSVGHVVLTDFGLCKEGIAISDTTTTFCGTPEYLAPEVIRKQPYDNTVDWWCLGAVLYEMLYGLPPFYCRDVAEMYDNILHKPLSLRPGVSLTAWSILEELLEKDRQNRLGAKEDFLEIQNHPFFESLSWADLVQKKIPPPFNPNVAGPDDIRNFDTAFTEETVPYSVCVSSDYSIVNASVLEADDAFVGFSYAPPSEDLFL
Put plainly: Inhibition of human recombinant SGK3 at 15 nM in presence of ATP by radiometric assay relative to control.

Assay [4] has as its target Tyrosine-protein kinase Yes (Homo sapiens) (UniProt P07947). Put plainly: Inhibition of human recombinant YES at 15 nM in presence of ATP by radiometric assay relative to control.
The target in assay [5] is Serine-protein kinase ATM (Homo sapiens) (UniProt Q13315). Put plainly: Inhibition of human recombinant ATM at 15 nM related to control ULK1. The procedure, abridged:
(§1)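 Panel of 327 recombinant human kinases, each assayed in vitro by radiometric activity assay in duplicate at a single inhibitor concentration per compound, chosen with reference to its ULK1 inhibition. Activity remaining was expressed as percent of vehicle control, and percent inhibition was calculated as 100 minus percent activity remaining.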

Assay [6] addresses 5'-AMP-activated protein kinase catalytic subunit alpha-2 (Homo sapiens) (UniProt P54646). Put plainly: Inhibition of human recombinant AMPKa2 at 40 nM in presence of ATP by radiometric assay relative to control. The procedure, abridged:
as §1

In assay [7] the target is ALK tyrosine kinase receptor (Homo sapiens) (UniProt Q9UM73). Put plainly: Inhibition of human recombinant ALK at 40 nM in presence of ATP by radiometric assay relative to control. The procedure, abridged:
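Panel of 327 recombinant human kinases in radiometric activity assays, each screened in duplicate at a single inhibitor concentration; percent activity remaining relative to vehicle control, percent inhibition taken as 100 minus activity remaining.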

Assay [8] concerns the target Aurora kinase B (Homo sapiens) (UniProt Q96GD4). Put plainly: Inhibition of human recombinant AurB at 40 nM related to control ULK1. The procedure, abridged: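 Radiometric activity assays in a panel of 327 human recombinant kinases, each run in duplicate at one inhibitor concentration. Activity remaining is expressed as percent of vehicle control, and percent inhibition is calculated as 100% minus percent activity remaining.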

For assay [9], the target named is Death-associated protein kinase 2 (Homo sapiens) (UniProt Q9UIK4). Put plainly: Inhibition of human recombinant DAPK2 at 40 nM in presence of ATP by radiometric assay relative to control.
For assay [10], the target named is Tyrosine-protein kinase HCK (Homo sapiens) (UniProt P08631). Put plainly: Inhibition of human recombinant HCK at 40 nM in presence of ATP by radiometric assay relative to control.
Assay [11] concerns the target Tyrosine-protein kinase SYK (Homo sapiens) (UniProt P43405). Put plainly: Inhibition of human recombinant SYK at 40 nM related to control ULK1.
In assay [12] the target is T2, Testis-specific serine/threonine-protein kinase 1 (Homo sapiens) (UniProt Q9BXA7).
T2 sequence (whole entry): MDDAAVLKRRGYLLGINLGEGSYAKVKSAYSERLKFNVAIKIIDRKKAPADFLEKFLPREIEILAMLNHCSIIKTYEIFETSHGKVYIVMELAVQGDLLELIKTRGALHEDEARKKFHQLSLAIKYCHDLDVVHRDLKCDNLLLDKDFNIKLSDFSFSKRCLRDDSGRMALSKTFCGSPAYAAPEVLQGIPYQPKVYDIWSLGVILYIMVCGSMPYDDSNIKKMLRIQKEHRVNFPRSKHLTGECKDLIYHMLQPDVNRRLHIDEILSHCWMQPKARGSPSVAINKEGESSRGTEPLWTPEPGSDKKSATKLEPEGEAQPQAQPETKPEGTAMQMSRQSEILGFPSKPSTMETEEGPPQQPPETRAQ
Put plainly: Inhibition of human recombinant TSSK1 at 500 nM in presence of ATP by radiometric assay relative to control.

The target of assay [13] is Serine/threonine-protein kinase WNK3 (Homo sapiens) (UniProt Q9BYP7). Put plainly: Inhibition of human recombinant Wnk3 at 500 nM in presence of ATP by radiometric assay relative to control.
Assay [14] concerns the target Bone morphogenetic protein receptor type-1B (Homo sapiens) (UniProt O00238). Put plainly: Inhibition of human recombinant BMPR1B at 500 nM related to control ULK1.
The target of assay [15] is Death-associated protein kinase 1 (Homo sapiens) (UniProt P53355). Put plainly: Inhibition of human recombinant DAPK1 at 500 nM related to control ULK1.
Assay [16] has as its target Serine/threonine-protein kinase Chk2 (Homo sapiens) (UniProt O96017). Put plainly: Inhibition of human recombinant CHK2 at 500 nM in presence of ATP by radiometric assay relative to control.
Assay [17] addresses Mitogen-activated protein kinase kinase kinase 10 (Homo sapiens) (UniProt Q02779). Put plainly: Inhibition of human recombinant MLK2 at 500 nM in presence of ATP by radiometric assay relative to control.
In assay [18] the target is Serine/threonine-protein kinase 4 (Homo sapiens) (UniProt Q13043). Put plainly: Inhibition of human recombinant MST1 at 500 nM related to control ULK1.

Chain of Tyrosine-protein kinase HCK (Homo sapiens) (P08631 2-526 limits assumed): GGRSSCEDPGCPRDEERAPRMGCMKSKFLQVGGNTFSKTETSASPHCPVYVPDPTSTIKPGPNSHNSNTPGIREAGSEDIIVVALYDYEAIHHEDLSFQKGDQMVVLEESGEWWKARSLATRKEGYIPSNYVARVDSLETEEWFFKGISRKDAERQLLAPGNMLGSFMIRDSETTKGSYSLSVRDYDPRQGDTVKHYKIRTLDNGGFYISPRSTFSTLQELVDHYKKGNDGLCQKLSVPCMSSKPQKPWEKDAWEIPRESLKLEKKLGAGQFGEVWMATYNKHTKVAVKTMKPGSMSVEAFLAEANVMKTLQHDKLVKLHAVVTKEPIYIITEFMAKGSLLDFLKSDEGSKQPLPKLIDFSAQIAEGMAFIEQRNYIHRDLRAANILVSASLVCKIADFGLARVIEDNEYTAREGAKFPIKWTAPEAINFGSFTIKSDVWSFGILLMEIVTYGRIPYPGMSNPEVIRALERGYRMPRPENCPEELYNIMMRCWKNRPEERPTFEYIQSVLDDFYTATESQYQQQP
Chain of Serine/threonine-protein kinase Chk2 (Homo sapiens) (O96017 whole entry): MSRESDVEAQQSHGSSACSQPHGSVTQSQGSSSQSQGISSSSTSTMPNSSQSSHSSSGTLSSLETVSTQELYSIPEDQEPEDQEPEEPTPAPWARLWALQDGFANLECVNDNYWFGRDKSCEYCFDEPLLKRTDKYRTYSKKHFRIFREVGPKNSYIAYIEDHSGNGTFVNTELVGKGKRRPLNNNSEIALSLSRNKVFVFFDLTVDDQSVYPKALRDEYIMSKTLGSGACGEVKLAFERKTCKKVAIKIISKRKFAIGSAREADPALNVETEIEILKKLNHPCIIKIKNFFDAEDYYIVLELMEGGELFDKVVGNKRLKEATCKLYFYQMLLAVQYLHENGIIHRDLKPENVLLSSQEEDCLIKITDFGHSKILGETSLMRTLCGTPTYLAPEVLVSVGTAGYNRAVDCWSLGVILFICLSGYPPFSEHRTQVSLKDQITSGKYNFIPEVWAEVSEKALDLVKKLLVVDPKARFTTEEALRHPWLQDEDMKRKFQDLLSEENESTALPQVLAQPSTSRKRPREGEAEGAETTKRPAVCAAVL
Chain of Death-associated protein kinase 3 (Homo sapiens) (O43293 whole entry, looked up): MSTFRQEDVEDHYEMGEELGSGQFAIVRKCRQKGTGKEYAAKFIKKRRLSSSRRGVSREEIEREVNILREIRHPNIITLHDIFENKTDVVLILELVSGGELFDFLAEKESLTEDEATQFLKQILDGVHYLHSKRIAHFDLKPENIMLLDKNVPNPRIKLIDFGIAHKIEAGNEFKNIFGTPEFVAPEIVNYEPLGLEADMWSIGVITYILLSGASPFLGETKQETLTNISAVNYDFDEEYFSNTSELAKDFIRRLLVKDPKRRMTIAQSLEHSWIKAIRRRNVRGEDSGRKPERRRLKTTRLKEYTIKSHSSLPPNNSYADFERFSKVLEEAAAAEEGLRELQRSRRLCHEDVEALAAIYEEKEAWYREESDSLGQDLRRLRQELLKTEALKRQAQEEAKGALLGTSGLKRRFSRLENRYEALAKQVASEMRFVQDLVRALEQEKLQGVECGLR
Chain of Aurora kinase B (Homo sapiens) (Q96GD4 whole entry): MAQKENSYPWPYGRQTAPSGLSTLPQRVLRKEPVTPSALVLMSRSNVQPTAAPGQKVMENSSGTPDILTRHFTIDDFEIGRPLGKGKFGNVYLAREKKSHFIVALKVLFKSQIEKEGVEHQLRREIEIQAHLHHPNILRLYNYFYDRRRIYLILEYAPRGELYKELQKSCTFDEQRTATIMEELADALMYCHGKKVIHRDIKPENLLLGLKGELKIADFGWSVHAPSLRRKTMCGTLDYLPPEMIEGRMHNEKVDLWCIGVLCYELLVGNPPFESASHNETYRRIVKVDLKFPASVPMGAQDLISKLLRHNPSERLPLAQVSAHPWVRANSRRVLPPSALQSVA
Chain of Serine-protein kinase ATM (Homo sapiens) (Q13315 whole entry): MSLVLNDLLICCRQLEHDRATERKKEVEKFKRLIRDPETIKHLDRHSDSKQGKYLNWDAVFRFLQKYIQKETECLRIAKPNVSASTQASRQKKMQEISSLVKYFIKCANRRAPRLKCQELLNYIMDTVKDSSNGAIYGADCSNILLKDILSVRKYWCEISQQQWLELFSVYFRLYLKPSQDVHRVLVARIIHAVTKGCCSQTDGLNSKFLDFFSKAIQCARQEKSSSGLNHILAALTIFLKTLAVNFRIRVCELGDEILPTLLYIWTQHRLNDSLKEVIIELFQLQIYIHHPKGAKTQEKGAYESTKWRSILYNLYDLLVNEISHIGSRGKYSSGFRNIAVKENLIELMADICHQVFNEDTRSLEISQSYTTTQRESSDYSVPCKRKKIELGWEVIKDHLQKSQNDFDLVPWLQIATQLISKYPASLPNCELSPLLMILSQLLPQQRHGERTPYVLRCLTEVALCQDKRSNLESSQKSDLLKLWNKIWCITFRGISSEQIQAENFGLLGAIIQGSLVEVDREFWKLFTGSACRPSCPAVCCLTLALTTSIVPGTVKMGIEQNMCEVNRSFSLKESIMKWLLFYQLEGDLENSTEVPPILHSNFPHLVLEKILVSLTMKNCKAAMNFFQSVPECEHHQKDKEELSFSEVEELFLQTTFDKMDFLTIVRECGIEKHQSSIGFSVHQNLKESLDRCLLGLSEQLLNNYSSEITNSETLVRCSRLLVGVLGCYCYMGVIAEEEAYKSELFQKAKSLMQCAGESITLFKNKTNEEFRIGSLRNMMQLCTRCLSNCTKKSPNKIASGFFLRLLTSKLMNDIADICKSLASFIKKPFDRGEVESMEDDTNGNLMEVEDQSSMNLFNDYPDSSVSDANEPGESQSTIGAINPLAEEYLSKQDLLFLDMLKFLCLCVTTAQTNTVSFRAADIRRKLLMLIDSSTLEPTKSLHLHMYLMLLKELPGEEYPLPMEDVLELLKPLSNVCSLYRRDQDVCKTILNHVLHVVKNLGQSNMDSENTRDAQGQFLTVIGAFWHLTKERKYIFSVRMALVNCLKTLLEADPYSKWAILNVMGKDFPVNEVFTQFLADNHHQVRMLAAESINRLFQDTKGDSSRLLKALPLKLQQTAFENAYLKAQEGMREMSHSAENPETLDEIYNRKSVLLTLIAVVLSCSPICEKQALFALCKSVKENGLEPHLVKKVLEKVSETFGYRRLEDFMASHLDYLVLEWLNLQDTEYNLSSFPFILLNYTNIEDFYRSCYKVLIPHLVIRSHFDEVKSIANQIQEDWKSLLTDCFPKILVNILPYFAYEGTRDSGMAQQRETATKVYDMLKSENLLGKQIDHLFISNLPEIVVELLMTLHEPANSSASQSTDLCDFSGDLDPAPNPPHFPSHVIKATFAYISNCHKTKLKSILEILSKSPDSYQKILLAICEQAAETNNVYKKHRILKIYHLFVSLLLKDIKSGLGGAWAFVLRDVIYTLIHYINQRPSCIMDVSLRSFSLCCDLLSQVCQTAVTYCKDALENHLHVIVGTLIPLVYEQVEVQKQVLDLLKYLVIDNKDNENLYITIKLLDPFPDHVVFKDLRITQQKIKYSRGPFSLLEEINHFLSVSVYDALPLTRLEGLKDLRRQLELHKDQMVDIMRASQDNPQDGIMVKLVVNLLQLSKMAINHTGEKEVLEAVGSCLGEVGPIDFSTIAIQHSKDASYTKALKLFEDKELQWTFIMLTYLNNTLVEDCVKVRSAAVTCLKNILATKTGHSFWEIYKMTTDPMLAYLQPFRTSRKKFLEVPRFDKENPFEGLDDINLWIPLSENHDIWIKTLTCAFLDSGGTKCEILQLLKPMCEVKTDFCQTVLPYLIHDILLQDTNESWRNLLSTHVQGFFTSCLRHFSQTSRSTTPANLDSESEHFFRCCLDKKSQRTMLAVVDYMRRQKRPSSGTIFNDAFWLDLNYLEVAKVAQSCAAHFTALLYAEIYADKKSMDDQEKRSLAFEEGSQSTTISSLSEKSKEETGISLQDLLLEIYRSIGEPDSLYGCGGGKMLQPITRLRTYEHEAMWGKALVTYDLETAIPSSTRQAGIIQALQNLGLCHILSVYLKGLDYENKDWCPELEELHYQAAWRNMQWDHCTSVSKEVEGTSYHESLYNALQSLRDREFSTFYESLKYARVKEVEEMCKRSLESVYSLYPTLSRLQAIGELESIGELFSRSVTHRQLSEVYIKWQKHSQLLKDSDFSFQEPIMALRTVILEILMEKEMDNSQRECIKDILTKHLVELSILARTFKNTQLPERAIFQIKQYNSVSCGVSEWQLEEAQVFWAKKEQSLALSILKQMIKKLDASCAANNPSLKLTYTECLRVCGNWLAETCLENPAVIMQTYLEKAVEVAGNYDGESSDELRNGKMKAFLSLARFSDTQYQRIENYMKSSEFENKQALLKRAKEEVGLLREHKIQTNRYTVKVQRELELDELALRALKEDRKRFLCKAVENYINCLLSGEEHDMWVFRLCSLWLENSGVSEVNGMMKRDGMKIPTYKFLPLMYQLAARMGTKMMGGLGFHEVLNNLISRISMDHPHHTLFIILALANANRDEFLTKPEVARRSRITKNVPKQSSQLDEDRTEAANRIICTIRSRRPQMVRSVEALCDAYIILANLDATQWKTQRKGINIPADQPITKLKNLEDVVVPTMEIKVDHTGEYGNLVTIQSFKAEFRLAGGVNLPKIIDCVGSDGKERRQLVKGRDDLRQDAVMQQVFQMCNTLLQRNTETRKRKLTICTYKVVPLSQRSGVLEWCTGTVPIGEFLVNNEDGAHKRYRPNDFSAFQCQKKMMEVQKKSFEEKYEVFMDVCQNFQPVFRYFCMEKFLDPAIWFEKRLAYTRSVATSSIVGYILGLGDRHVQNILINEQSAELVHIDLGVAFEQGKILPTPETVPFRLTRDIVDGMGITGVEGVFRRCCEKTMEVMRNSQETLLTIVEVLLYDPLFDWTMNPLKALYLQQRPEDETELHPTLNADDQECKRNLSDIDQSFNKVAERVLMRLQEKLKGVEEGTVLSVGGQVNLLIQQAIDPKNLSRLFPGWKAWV

Turning to `CC(C)[C@H](NC(=O)c1cc(-c2cnn3cc(-c4ccc(OCCN5CCCCC5)cc4)cnc23)cs1)C(F)(F)F`, the fold change (FC) turned out to be 0 in assay [1] and 0.07 in [5]. Further, the inhibition was determined as 86% in assay [2], 4% in [3] and 76% in [4].

Consider `O=C(N[C@@H](C1CC1)C(F)(F)F)c1cc(-c2cnn3cc(-c4ccc(F)cc4)cnc23)cs1`, for which the inhibition in [6] was found to be 7%; in assay [7] it was 0%; in [9], 0%; in assay [10] it was 0%. Also, the fold change (FC) was found to be 0.67 in [8] and 0 in assay [11].

Turning to `CNC(=O)c1ccccc1Oc1nc(Nc2cc(OC)c(OC)c(OC)c2)ncc1Br`, the inhibition in [12] worked out at 0%; in [13], 6%; in assay [16], 0%; in assay [17] it was 70%. For the same compound, the fold change (FC) in [14], in assay [15] and in assay [18] was 0 each time.

The values above are taken from ChEMBL document CHEMBL5653631, “A Potent and Selective ULK1 Inhibitor Suppresses Autophagy and Sensitizes Cancer Cells to Nutrient Stress” (iScience, 2018).
